Assay results taken from ChEMBL document CHEMBL3124898, “Constituents of an extract of Cryptocarya rubra housed in a repository with cytotoxic and glucose transport inhibitory effects” (J Nat Prod, 2014).

What was measured:
HT-29 = assay: Cytotoxicity against human HT-29 cells; assay type: functional, cell-based
How it was run: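 HT-29 human colon cancer cells treated with serial dilutions of test samples. IC50 derived by nonlinear regression. Measured in triplicate in two independent experiments. Paclitaxel served as positive control.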

[1] = target: T1, Solute carrier family 2, facilitated glucose transporter member 1 (Homo sapiens) (UniProt P11166); assay: Inhibition of GLUT-1 in human H1299 cells assessed as 2-deoxy-D-[3H]glucose uptake at 30 uM incubated for 15 mins prior to 2-deoxy-D-[3H]glucose challenge measured after 10 mins by liquid scintillation counting analysis (reference value: 100%); assay type: cell-based; parameters: scale not given: the % may be the effect or the level left
T1 sequence (whole entry): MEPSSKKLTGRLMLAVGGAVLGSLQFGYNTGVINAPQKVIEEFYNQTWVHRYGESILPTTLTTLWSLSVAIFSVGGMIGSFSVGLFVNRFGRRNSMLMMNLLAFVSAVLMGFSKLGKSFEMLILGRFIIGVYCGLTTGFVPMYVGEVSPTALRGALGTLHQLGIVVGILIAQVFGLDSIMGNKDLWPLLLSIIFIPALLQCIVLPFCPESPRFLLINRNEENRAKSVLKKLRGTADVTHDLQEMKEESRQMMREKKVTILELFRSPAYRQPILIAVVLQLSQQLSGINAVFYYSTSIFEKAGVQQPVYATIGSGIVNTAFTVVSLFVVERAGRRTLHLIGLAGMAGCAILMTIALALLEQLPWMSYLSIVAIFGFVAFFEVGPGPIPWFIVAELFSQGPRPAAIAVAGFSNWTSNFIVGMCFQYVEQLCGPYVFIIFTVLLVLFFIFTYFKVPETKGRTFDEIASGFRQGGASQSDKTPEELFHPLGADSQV
How it was run: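 Before dosing, H1299 human lung cancer cells were washed and held in serum-free DMEM for 2 h at 37 °C in 10% CO2, then in KRP buffer for 30 min at 37 °C. Compound was added at 30 μM final and incubated 15 min at 37 °C. Uptake was started with 37 MBq/L 2-deoxy-3H glucose plus 1 mM glucose (final) and stopped after 10 min by three cold PBS washes. Cells were NaOH-lysed and lysate radioactivity read by scintillation counting. Vehicle served as negative control and WZB117 (30 μM) as positive control. n = 3.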

P388 = assay: Cytotoxicity against mouse P388 cells; assay type: functional, cell-based

Activity [1] [%] | Compound | IC50 (HT-29) | IC50 (P388) [µM]
 | O=C1CCC[C@@H]2C[C@H](C[C@](O)(CCc3ccccc3)O2)c2c(cc(O)c(C(=O)/C=C/c3ccccc3)c2O)O1 | > 10 µM | 
 | O=C(/C=C/c1ccc(O)cc1)OCCCCCCCCCCCCCCCCOC(=O)/C=C/c1ccc(O)cc1 | > 10 µM | 
58.7 | O=C1C[C@@H]2/C(=C(O)\C=C\c3ccccc3)C(=O)C=C[C@@H]2O1 [CRYPTOCARYONE] | 0.32 µM | 0.04
15.7 | O=C(Oc1cccc(F)c1OC(=O)c1cccc(O)c1)c1cccc(O)c1 |  | 
 | CC(=O)O[C@H]1C(=O)[C@@]2(C)[C@H]([C@H](OC(=O)c3ccccc3)[C@]3(O)C[C@H](OC(=O)[C@H](O)[C@@H](NC(=O)c4ccccc4)c4ccccc4)C(C)=C1C3(C)C)[C@]1(OC(C)=O)CO[C@@H]1C[C@@H]2O [PACLITAXEL] | > 10 µM | 
 | O=C1C[C@@H]2C3=C(C=C[C@@H]2O1)O[C@@H](c1ccccc1)CC3=O [CRYPTOCARYANONE A] | 10.9 µM | 
 | O=C1C[C@@H]2C3=C(O[C@H](c4ccccc4)CC3=O)[C@@H]3[C@@H]([C@@H]4C=C5O[C@H](c6ccccc6)CC(=O)[C@@]53[C@H]3CC(=O)O[C@@H]43)[C@@H]2O1 | > 10 µM | 
 | O=C(O)C[C@H]1CC=CC(=O)/C1=C(O)/C=C/c1ccccc1 | > 10 µg/mL | 
 | O=C1C[C@@H]2C3=C(O[C@H](c4ccccc4)CC3=O)[C@@H]3[C@H]([C@@H]2O1)[C@H]1C[C@@H]2OC(=O)C[C@@H]2[C@@]3(C(=O)/C=C/c2ccccc2)C1=O | > 10 µM | 
